In ChEMBL document CHEMBL4665898, “Semisynthetic Analogs of the Antibiotic Fidaxomicin-Design, Synthesis, and Biological Evaluation” (ACS Med Chem Lett, 2020):
Converted amounts (≈) assume the structure as drawn.

Experiments:
[1] = tested on: Clostridioides difficile; experiment: Antibacterial activity against Clostridium difficile ATCC 43255 incubated for 46 hrs in anaerobic condition by CLSI-based broth microdilution assay; assay type: functional
[2] = tested on: Clostridioides difficile; experiment: Antibacterial activity against Clostridium difficile ATCC 700057 incubated for 46 hrs in anaerobic condition by CLSI-based broth microdilution assay; assay type: functional
[3] = tested on: Clostridioides difficile; experiment: Antibacterial activity against Clostridium difficile BAA-1805 incubated for 46 hrs in anaerobic condition by CLSI-based broth microdilution assay; assay type: functional
[4] = tested on: Clostridioides difficile; experiment: Antibacterial activity against Clostridium difficile BAA-1875 incubated for 46 hrs in anaerobic condition by CLSI-based broth microdilution assay; assay type: functional
[5] = tested on: Clostridioides difficile; experiment: Antibacterial activity against Clostridium difficile ATCC 9689 incubated for 46 hrs in anaerobic condition by CLSI-based broth microdilution assay; assay type: functional; details: ATCC 9689 = DSM 1296
[6] = tested on: Clostridioides difficile; experiment: Antibacterial activity against Clostridium difficile 8260 incubated for 46 hrs in anaerobic condition by CLSI-based broth microdilution assay; assay type: functional
[7] = tested on: Clostridioides difficile; experiment: Antibacterial activity against Clostridium difficile 8282 incubated for 46 hrs in anaerobic condition by CLSI-based broth microdilution assay; assay type: functional
[8] = tested on: Clostridioides difficile; experiment: Antibacterial activity against Clostridium difficile 5680 incubated for 46 hrs in anaerobic condition by CLSI-based broth microdilution assay; assay type: functional
[9] = tested on: Clostridioides difficile; experiment: Antibacterial activity against Clostridium difficile 8264 incubated for 46 hrs in anaerobic condition by CLSI-based broth microdilution assay; assay type: functional
[10] = tested on: Clostridioides difficile; experiment: Antibacterial activity against Clostridium difficile 8290 incubated for 46 hrs in anaerobic condition by CLSI-based broth microdilution assay; assay type: functional
[11] = tested on: Mycobacterium tuberculosis; experiment: Antimycobacterial activity against recombinant Mycobacterium tuberculosis H37Rv expressed in green fluorescence protein by measuring increase in fluorescence after 10 days in presence of middlebrook 7H9/OADC medium by GFP reporter gene assay; assay type: functional; details: 240 h, time 10 day
[12] = tested on: Staphylococcus aureus; experiment: Antibacterial activity against Staphylococcus aureus ATCC 29213 incubated overnight by broth dilution method; assay type: functional
How it was run: (§1)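 Strains pre-grown overnight at 37 °C on Mueller Hinton II agar; CLSI broth dilution, inoculum about 7.5 × 10^5 CFU/well. Compounds taken from 1.0 mg/mL stocks in 50 % methanol/H2O, diluted in H2O as 2-fold series. Plates held at 37 °C overnight; MIC read visually as lowest concentration with no growth.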

[13] = tested on: Bacillus subtilis; experiment: Antibacterial activity against Bacillus subtilis DSM3256 incubated overnight by broth dilution method; assay type: functional; how it was run: as §1
[14] = Aqueous solubility of the compound in phosphate buffer at pH 7 after 5 hrs by UHPLC analysis; assay type: physicochemical
How it was run: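 Solid added to 1.0 mL pH 7 phosphate buffer containing 50 µg/mL caffeine internal standard until saturated. Stirred 5 h at room temperature, passed through a 0.22 µm filter, then run on C18 UHPLC with a water/MeCN + 0.1 % HCOOH gradient. Analyte/IS peak-area ratio was converted to concentration using a linear calibration from MeOH standards at 50–500 µg/mL.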

[15] = tested on: Clostridioides difficile; experiment: Antibacterial activity against Clostridium difficile under anaerobic condition by CLSI-based broth microdilution assay; assay type: functional
How it was run: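 Isolates streaked on Brucella agar with hemin, vitamin K and 5% sheep blood, anaerobic 35–37°C, 44–48 h. CLSI broth microdilution in Brucella broth with hemin, vitamin K, 5% laked horse blood. Test agents in DMSO, 2-fold series, 16–0.015 µg/mL. Inoculum from a 0.5 McFarland suspension diluted 1:10. Incubated anaerobically 35–37°C, read at 46 h; MIC = lowest concentration inhibiting visible growth.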

[16] = tested on: Clostridioides difficile; experiment: Antibacterial activity against Clostridium difficile incubated for 48 hrs by microbroth dilution method; assay type: functional
How it was run: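 Per CLSI, anaerobic broth microdilution in Brucella broth with hemin, vitamin K and 5% laked horse blood. Isolates pre-grown anaerobically on supplemented Brucella blood agar, 35–37 °C, 44–48 h. Inoculum at 0.5 McFarland, diluted 1:10. 2-fold drug series from DMSO, 16–0.015 µg/mL. Incubated anaerobically at 35–37 °C and read at 46 h. MIC is the lowest concentration inhibiting visible growth.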

[17] = tested on: Staphylococcus aureus; experiment: Antibacterial activity against Staphylococcus aureus by CLSI-based broth microdilution method; assay type: functional
How it was run: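 S. aureus ATCC29213 grown overnight at 37 °C on MH II agar. MIC by CLSI broth dilution at about 7.5 × 10^5 CFU/well. Compounds diluted 2-fold in water from 1.0 mg/mL stocks in 50% methanol. Plates incubated overnight at 37 °C. MIC is the lowest concentration with no growth, read by eye.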

Compound: CCc1c(Cl)c(O)c(Cl)c(O)c1C(=O)O[C@@H]1[C@@H](O)[C@@H](OC)[C@@H](OC/C2=C\C=C\C[C@H](O)/C(C)=C/[C@H](CC)[C@@H](O[C@@H]3OC(C)(C)[C@@H](OC(=O)C(C)C)[C@H](O)[C@@H]3O)/C(C)=C/C(C)=C/C[C@@H]([C@@H](C)O)OC2=O)O[C@H]1C
- MIC [1]: 0.03 µg/mL (≈ 0.0284 µM)
- MIC [2]: 0.03 µg/mL (≈ 0.0284 µM)
- MIC [3]: 0.12 µg/mL (≈ 0.113 µM)
- MIC [4]: 0.03 µg/mL (≈ 0.0284 µM)
- MIC [5]: ≤ 0.015 µg/mL
- MIC [6]: 0.06 µg/mL (≈ 0.0567 µM)
- MIC [7]: 0.03 µg/mL (≈ 0.0284 µM)
- MIC [8]: 0.06 µg/mL (≈ 0.0567 µM)
- MIC [9]: 0.12 µg/mL (≈ 0.113 µM)
- MIC [10]: 0.03 µg/mL (≈ 0.0284 µM)
- MIC90 [11]: 0.25 µg/mL
- MIC [12]: 8 µg/mL (≈ 7.56 µM)
- MIC [13]: 8 µg/mL (≈ 7.56 µM)
- solubility at 5 h [14]: 84 µg/mL (≈ 79.4 µM)
- MIC [15]: 0.012 µg/mL (≈ 0.0113 µM)
- MIC [16]: 0.25 µg/mL (≈ 0.236 µM)
- MIC [17]: 2 µg/mL (≈ 1.89 µM)
